Measurements reported in ChEMBL document CHEMBL1157882, “Novel 2-[(benzylamino)methyl]pyrrolidine-3,4-diol derivatives as alpha-mannosidase inhibitors and with antitumor activities against hematological and solid malignancies” (Bioorg Med Chem, 2010).
Activity calls are given as the source filed them. The calls are words filed in the database; no cut-off is given here.

Tests used:
Oryza sativa = experiment: Inhibition of alpha-glucosidase from rice at 1 mM at pH 4
In short: (§1)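 Glycosidase panel of commercial enzymes assayed at each enzyme's optimal pH with compound at 1 mM; percentage inhibition of enzyme activity calculated.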

[1] = target: Glucoamylase (Aspergillus niger) (UniProt P69328); experiment: Inhibition of amyloglucosidase from Aspergillus niger at 1 mM at pH 5; in short: as §1
Sequence of Glucoamylase (Aspergillus niger) (P69328 whole entry): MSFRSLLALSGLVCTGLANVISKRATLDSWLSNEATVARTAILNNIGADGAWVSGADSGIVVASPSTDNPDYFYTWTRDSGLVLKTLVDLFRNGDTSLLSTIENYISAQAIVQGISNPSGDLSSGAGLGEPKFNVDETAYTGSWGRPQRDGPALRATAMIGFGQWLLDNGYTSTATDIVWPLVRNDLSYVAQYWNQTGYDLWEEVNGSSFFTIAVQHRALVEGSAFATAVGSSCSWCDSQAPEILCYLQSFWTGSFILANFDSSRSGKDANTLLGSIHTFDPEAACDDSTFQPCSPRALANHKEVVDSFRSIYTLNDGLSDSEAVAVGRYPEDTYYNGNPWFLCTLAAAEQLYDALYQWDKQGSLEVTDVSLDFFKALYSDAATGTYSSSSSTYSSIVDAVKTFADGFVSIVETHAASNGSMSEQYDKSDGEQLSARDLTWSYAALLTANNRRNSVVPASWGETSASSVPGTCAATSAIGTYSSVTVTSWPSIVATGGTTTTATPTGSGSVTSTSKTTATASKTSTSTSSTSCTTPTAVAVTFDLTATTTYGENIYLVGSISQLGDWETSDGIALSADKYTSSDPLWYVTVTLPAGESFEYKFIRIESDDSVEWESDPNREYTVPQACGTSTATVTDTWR

Prunus dulcis = experiment: Inhibition of beta-glucosidase from almond at 1 mM at pH 5; in short: as §1
Canavalia ensiformis [2] = experiment: Inhibition of alpha-mannosidase from jack bean at 1 mM at pH 5; in short: as §1
[3] = Inhibition of alpha-mannosidase from jack bean at pH 5; parameters: species or system Canavalia ensiformis
Helix pomatia = experiment: Inhibition of beta-mannosidase from snail at pH 4; parameters: concentration or dose not given beside the values; details: concentration not given here
Aspergillus niger = experiment: Inhibition of beta-xylosidase from Aspergillus niger at pH 5; parameters: concentration or dose not given beside the values; details: concentration not given here
Canavalia ensiformis [4] = experiment: Inhibition of beta-N-acetylglucosaminidase from jack bean at pH 5; parameters: concentration or dose not given beside the values; details: concentration not given here
Bos taurus = species on record: Bos taurus; experiment: Inhibition of beta-N-acetylglucosaminidase from bovine kidney at pH 4; parameters: concentration or dose not given beside the values; details: concentration not given here
U-266 = experiment: Cytotoxicity against human U266 cells after 72 hrs by colorimetric assay; assay type: functional, cell-based
In short: (§2)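 Cells grown in McCoy's medium (adherent lines) or RPMI-1640 (U266), each with 10% FBS, L-glutamine and antibiotics, at 37 °C in 5% CO₂. Compound dissolved as a 100 mM DMSO stock, final DMSO ≤0.4%. Cells were exposed for 72 h across a 10^-2 to 400 µM range. Viability was read by CellTiter 96 Aqueous (2–4 h incubation, absorbance 490 nm). Triplicate wells; IC50 from curve fitting.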

Jurkat [5] = experiment: Cytotoxicity against human Jurkat cells after 72 hrs by colorimetric assay; assay type: functional, cell-based
[6] = Cytotoxicity against human U87 cells after 72 hrs by colorimetric assay; assay type: functional, cell-based, U-87MG ATCC; in short: as §2
PC-3 = experiment: Cytotoxicity against human PC3 cells after 72 hrs by colorimetric assay; assay type: functional, cell-based; in short: as §2
A549 = experiment: Cytotoxicity against human A549 cells after 72 hrs by colorimetric assay; assay type: functional, cell-based; in short: as §2
MCF7 = experiment: Cytotoxicity against human MCF7 cells after 72 hrs by colorimetric assay; assay type: functional, cell-based; in short: as §2
MDA-MB-231 = experiment: Cytotoxicity against human MDA-MB-231 cells after 72 hrs by colorimetric assay; assay type: functional, cell-based; in short: as §2
BT-474 = experiment: Cytotoxicity against human BT474 cells after 72 hrs by colorimetric assay; assay type: functional, cell-based; in short: as §2
SK-BR-3 = experiment: Cytotoxicity against human SKBR3 cells after 72 hrs by colorimetric assay; assay type: functional, cell-based; in short: as §2
[7] = target: T1, Tissue alpha-L-fucosidase (Bos taurus) (UniProt Q2KIM0); experiment: Inhibition of alpha-L-fucosidase from bovine kidney at 1 mM at pH 6; in short: as §1
T1 sequence (whole entry): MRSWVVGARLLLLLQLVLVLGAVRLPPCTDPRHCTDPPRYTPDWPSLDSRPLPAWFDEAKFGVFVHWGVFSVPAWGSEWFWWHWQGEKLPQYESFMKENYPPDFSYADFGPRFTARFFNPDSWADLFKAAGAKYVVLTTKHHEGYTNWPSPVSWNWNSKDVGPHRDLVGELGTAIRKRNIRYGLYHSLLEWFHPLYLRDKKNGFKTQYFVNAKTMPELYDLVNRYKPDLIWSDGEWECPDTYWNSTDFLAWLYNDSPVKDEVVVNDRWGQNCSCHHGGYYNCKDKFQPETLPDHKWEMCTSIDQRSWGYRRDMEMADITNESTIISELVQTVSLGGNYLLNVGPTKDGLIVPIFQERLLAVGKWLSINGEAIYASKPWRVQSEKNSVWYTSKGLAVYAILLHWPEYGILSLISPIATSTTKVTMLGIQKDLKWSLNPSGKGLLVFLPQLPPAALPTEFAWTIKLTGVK

[8] = target: Alpha-galactosidase (Coffea arabica) (UniProt Q42656); experiment: Inhibition of alpha-galactosidase from coffee beans at 1 mM at pH 6; in short: as §1
Sequence of Alpha-galactosidase (Coffea arabica) (Q42656 16-378 limits assumed): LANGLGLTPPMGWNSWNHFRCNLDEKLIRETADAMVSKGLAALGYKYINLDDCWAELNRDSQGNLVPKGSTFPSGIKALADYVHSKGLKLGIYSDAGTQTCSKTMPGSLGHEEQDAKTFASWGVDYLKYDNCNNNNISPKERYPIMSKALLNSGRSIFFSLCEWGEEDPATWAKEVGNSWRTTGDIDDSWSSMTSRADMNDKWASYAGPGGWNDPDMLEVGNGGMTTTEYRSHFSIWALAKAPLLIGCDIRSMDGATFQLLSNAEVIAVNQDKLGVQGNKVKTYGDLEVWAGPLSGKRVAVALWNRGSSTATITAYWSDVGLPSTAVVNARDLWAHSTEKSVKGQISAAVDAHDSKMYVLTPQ

[9] = target: Beta-galactosidase (Escherichia coli) (UniProt Q8VNN2); experiment: Inhibition of beta-galactosidase from Escherichia coli at 1 mM at pH 7; in short: as §1
Sequence of Beta-galactosidase (Escherichia coli) (Q8VNN2 whole entry, looked up): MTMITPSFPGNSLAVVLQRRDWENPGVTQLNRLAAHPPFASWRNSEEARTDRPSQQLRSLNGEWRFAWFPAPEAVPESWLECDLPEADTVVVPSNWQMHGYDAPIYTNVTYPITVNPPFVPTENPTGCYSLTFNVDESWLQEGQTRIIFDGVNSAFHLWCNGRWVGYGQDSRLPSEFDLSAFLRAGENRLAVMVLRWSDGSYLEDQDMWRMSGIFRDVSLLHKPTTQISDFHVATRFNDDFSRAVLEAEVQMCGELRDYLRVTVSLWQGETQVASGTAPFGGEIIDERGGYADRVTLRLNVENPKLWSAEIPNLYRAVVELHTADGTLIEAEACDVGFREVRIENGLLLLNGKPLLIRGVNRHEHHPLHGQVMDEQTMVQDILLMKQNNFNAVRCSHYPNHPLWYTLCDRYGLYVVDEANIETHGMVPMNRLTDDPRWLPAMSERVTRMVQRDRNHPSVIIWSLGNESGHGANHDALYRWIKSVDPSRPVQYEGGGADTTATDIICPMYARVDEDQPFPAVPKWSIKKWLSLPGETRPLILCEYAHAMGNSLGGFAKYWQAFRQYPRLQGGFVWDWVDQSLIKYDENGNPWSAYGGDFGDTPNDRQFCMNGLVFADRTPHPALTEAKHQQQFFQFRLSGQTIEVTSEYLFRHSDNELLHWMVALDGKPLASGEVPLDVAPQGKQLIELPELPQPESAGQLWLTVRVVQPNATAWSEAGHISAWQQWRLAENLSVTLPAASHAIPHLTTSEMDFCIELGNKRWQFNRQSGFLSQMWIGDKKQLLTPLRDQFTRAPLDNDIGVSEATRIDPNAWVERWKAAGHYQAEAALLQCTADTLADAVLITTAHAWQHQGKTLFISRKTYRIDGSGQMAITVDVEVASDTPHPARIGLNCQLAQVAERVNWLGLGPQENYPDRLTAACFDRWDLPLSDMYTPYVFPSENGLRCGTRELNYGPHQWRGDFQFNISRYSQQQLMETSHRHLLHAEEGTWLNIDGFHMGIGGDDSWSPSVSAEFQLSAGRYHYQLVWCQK

[10] = target: T2, Beta-galactosidase (Aspergillus oryzae) (UniProt Q2U7N3); experiment: Inhibition of beta-galactosidase from Aspergillus oryzae at 1 mM at pH 4; in short: as §1
T2 sequence (whole entry): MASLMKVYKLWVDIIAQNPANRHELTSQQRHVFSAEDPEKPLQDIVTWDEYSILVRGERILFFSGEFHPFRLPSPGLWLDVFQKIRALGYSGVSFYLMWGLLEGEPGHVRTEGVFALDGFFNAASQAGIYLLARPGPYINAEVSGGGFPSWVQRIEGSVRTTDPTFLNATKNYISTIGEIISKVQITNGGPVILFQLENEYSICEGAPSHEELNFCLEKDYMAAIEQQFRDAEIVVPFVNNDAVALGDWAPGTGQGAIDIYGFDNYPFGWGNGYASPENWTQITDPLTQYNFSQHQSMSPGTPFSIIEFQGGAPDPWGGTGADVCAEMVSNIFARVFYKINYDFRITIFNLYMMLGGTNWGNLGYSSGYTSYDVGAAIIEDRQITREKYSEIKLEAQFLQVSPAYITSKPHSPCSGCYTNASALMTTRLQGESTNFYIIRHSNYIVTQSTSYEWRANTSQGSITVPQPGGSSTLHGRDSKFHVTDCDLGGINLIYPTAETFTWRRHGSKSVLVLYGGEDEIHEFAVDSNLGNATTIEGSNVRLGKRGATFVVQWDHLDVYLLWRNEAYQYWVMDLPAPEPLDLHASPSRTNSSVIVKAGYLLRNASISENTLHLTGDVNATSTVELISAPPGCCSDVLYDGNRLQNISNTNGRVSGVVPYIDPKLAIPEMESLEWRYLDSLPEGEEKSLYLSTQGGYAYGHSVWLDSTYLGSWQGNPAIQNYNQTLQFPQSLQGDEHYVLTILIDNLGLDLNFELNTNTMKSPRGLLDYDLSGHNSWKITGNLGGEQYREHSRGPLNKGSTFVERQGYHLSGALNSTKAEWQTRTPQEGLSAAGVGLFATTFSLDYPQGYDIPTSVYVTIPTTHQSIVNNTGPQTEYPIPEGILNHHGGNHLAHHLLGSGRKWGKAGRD

Saccharomyces cerevisiae = experiment: Inhibition of alpha-glucosidase from yeast at 1 mM at pH 7; in short: as §1
Jurkat [11] = experiment: Cytotoxicity in human Jurkat cells overexpressing Bcl2 assessed as cell death at 40 uM after 72 hrs by propidium iodide-staining based flow cytometry; assay type: functional
In short: (§3)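 Jurkat T cells stably overexpressing Bcl-2, plus vector controls, in RPMI-1640 with 10% FBS. Seeded at 4×10⁴ per well and treated for 72 h with 40 µM etoposide, 2 µM doxorubicin or 50 µM compound. Dead cells counted by propidium iodide staining and flow cytometry; means of triplicates with SD.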

Jurkat [12] = experiment: Cytotoxicity in human Jurkat cells overexpressing Bcl2 assessed as cell death at 2 uM after 72 hrs by propidium iodide-staining based flow cytometry; assay type: functional; in short: as §3
[13] = Homo sapiens, U-266, 72 h, read-out: IC50
[14] = Homo sapiens, Jurkat, 72 h, read-out: IC50
[15] = Homo sapiens, U-87 MG, 72 h, read-out: IC50
[16] = Homo sapiens, PC-3, 72 h, read-out: IC50
[17] = Homo sapiens, A549, 72 h, read-out: IC50
[18] = Homo sapiens, MCF7, 72 h, read-out: IC50
[19] = Homo sapiens, MDA-MB-231, 72 h, read-out: IC50
[20] = Homo sapiens, BT-474, 72 h, read-out: IC50
[21] = Homo sapiens, SK-BR-3, 72 h, read-out: IC50

Compound | inhibition (Oryza sativa) [%] | inhibition [1] [%] | inhibition (Prunus dulcis) [%] | inhibition (Canavalia ensiformis [2]) [%] | IC50 [3] [nM] | Ki [3] [nM] | inhibition (Helix pomatia) [%] | inhibition (Aspergillus niger) [%] | inhibition (Canavalia ensiformis [4]) [%] | inhibition (Bos taurus) [%] | inhibition [7] [%] | inhibition [8] [%] | inhibition [9] [%] | inhibition [10] [%] | inhibition (Saccharomyces cerevisiae) [%] | IC50 (U-266; [13]) [µM] | IC50 (Jurkat [5]; [14]) [µM] | IC50 [6, 15] [µM] | IC50 (PC-3; [16]) [µM] | IC50 (A549; [17]) [µM] | further results
COc1cc([C@@H]2c3cc4c(cc3[C@@H](O[C@@H]3O[C@@H]5CO[C@@H](C)O[C@H]5[C@H](O)[C@H]3O)[C@H]3COC(=O)[C@H]23)OCO4)cc(OC)c1O |  |  |  |  |  |  |  |  |  |  |  |  |  |  |  |  |  |  |  |  | Activity (Jurkat [11]): inactive
OC[C@H](NC[C@H]1NC[C@H](O)[C@@H]1O)c1ccc(OCc2ccccc2)cc1 | < 10 | < 10 | 40 | 99 | 1400 | 600 | < 10 | 45 | < 10 | < 10 | < 10 | < 10 | < 10 | < 10 | 45 |  |  |  |  |  | IC50 (U-266; u-266): Not Active; IC50 (Jurkat [5]; jurkat): Not Active; IC50 ([6]; u-87mg atcc): Not Active; IC50 (PC-3; pc-3): Not Active; IC50 (A549; a549): Not Active; IC50 (MCF7; mcf7): Not Active; IC50 (MDA-MB-231; mda-mb-231): Not Active; IC50 (BT-474; bt-474): Not Active; IC50 (SK-BR-3; sk-br-3): Not Active
OC[C@H](NC[C@H]1NC[C@H](O)[C@@H]1O)c1ccc(-c2ccccc2)cc1 | < 10 | < 10 | 20 | 99 | 1400 | 900 | < 10 | 50 | < 10 | < 10 | < 10 | < 10 | < 10 | < 10 | 24 | > 200 | > 200 | > 200 | > 200 | > 200 | IC50 (MCF7; [18]): > 200 µM; IC50 (MDA-MB-231; [19]): > 200 µM; IC50 (BT-474; [20]): > 200 µM; IC50 (SK-BR-3; [21]): > 200 µM
COc1cccc2c1C(=O)c1c(O)c3c(c(O)c1C2=O)C[C@@](O)(C(=O)CO)C[C@@H]3O[C@H]1C[C@H](N)[C@H](O)[C@H](C)O1 |  |  |  |  |  |  |  |  |  |  |  |  |  |  |  |  |  |  |  |  | Activity (Jurkat [12]): inactive

More lines, in order of falling IC50 [3], values ahead:

inhibition (Oryza sativa) [%] | inhibition [1] [%] | inhibition (Prunus dulcis) [%] | inhibition (Canavalia ensiformis [2]) [%] | IC50 [3] [nM] | Ki [3] [nM] | inhibition (Helix pomatia) [%] | inhibition (Aspergillus niger) [%] | inhibition (Canavalia ensiformis [4]) [%] | inhibition (Bos taurus) [%] | inhibition [7] [%] | inhibition [8] [%] | inhibition [9] [%] | inhibition [10] [%] | inhibition (Saccharomyces cerevisiae) [%] | Compound | IC50 (U-266; [13]) [µM] | IC50 (Jurkat [5]; [14]) [µM] | IC50 [6, 15] [µM] | IC50 (PC-3; [16]) [µM] | IC50 (A549; [17]) [µM] | further results
< 10 | < 10 | 36 | 97 | 1100 | 800 | < 10 | 50 | < 10 | < 10 | < 10 | < 10 | < 10 | < 10 | < 10 | OC[C@H](NC[C@H]1NC[C@H](O)[C@@H]1O)c1ccc(-c2ccsc2)cc1 |  |  |  |  |  | IC50 (U-266; u-266): Not Active; IC50 (Jurkat [5]; jurkat): Not Active; IC50 ([6]; u-87mg atcc): Not Active; IC50 (PC-3; pc-3): Not Active; IC50 (A549; a549): Not Active; IC50 (MCF7; mcf7): Not Active; IC50 (MDA-MB-231; mda-mb-231): Not Active; IC50 (BT-474; bt-474): Not Active; IC50 (SK-BR-3; sk-br-3): Not Active
< 10 | < 10 | 72 | 99 | 900 | 500 | < 10 | 28 | < 10 | < 10 | < 10 | < 10 | < 10 | < 10 | 41 | C=CCOc1ccc([C@H](CO)NC[C@H]2NC[C@H](O)[C@@H]2O)cc1 | > 200 | > 200 | > 200 | > 200 | > 200 | IC50 (MCF7; [18]): > 200 µM; IC50 (MDA-MB-231; [19]): > 200 µM; IC50 (BT-474; [20]): > 200 µM; IC50 (SK-BR-3; [21]): > 200 µM
< 10 | < 10 | 62 | 98 | 800 | 500 | < 10 | 28 | < 10 | < 10 | < 10 | < 10 | < 10 | < 10 | 41 | COc1ccc([C@H](CO)NC[C@H]2NC[C@H](O)[C@@H]2O)cc1 | > 200 | > 200 | > 200 | > 200 | > 200 | IC50 (MCF7; [18]): > 200 µM; IC50 (MDA-MB-231; [19]): > 200 µM; IC50 (BT-474; [20]): > 200 µM; IC50 (SK-BR-3; [21]): > 200 µM
